Values after ≈ are worked out from the molar mass of the structure shown.
Columns and labels:
Candida albicans [1] = assay: Ratio of the in vitro minimal inhibitory to that of bifonazole against Candida albicans (MIC(compound)/MIC(bifonazole)); format: functional
Procedure, shortened: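 Broth microdilution per NCCLS M27-A2 against 12 Candida albicans strains (AIDS oropharyngeal, HIV vulvovaginitis isolates, ATCC 24433 and 20891, lab strains 3153 and CA2). Inoculum ~10^4 cells/mL in RPMI 1640, pH 7.0; DMSO stocks 6.4 mg/mL, twofold dilutions 0.016–64 μg/mL; read at 24 h, 28 °C, no visible growth. Mean MIC over strains converted to μmol/mL, divided by bifonazole MIC.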

Candida albicans [2] = assay: In vitro minimal inhibitory concentration against Candida albicans with percentage of resistant strains %R = 33.33 (MIC > 64 ug/mL) at a range of 0.25-0.5 ug/mL; format: functional
Candida albicans [3] = assay: In vitro concentration causing 50% inhibition of Candida albicans with percentage of resistant strains %R = 33.33 (MIC > 64 ug/mL) at a range of 0.25-0.5 ug/mL; format: functional
Candida albicans [4] = assay: In vitro concentration causing 90% inhibition of Candida albicans with percentage of resistant strains %R = 33.33 (MIC > 64 ug/mL) at a range of 0.25-0.5 ug/mL; format: functional
Candida albicans [5] = assay: In vitro minimal inhibitory concentration against Candida albicans with percentage of resistant strains %R = 0 (MIC > 64 ug/mL) at a range of 0.062-0.5 ug/mL; format: functional
Candida albicans [6] = assay: In vitro concentration causing 50% inhibition of Candida albicans with percentage of resistant strains %R = 0 (MIC > 64 ug/mL) at a range of 0.062-0.5 ug/mL; format: functional
Candida albicans [7] = assay: In vitro concentration causing 90% inhibition of Candida albicans with percentage of resistant strains %R = 0 (MIC > 64 ug/mL) at a range of 0.062-0.5 ug/mL; format: functional
Candida albicans [8] = assay: In vitro minimal inhibitory concentration against Candida albicans with percentage of resistant strains %R = 33.33 (MIC > 64 ug/mL) at a range of 0.125-2 ug/mL; format: functional
Candida albicans [9] = assay: In vitro concentration causing 50% inhibition of Candida albicans with percentage of resistant strains %R = 33.33 (MIC > 64 ug/mL) at a range of 0.125-2 ug/mL; format: functional
Candida albicans [10] = assay: In vitro concentration causing 90% inhibition of Candida albicans with percentage of resistant strains %R = 33.33 (MIC > 64 ug/mL) at a range of 0.125-2 ug/mL; format: functional
Candida albicans [11] = assay: In vitro minimal inhibitory concentration against Candida albicans with percentage of resistant strains %R = 41.66 (MIC > 64 ug/mL) at a range of 0.25-4 ug/mL; format: functional
Candida albicans [12] = assay: In vitro concentration causing 50% inhibition of Candida albicans with percentage of resistant strains %R = 41.66 (MIC > 64 ug/mL) at a range of 0.25-4 ug/mL; format: functional
Candida albicans [13] = assay: In vitro concentration causing 90% inhibition of Candida albicans with percentage of resistant strains %R = 41.66 (MIC > 64 ug/mL) at a range of 0.25-4 ug/mL; format: functional
Candida albicans [14] = assay: In vitro concentration causing 50% inhibition of Candida albicans with percentage of resistant strains %R = 33.3 (MIC > 64 ug/mL) at a range of 0.25-32 ug/mL
Candida albicans [15] = assay: In vitro concentration causing 90% inhibition of Candida albicans with percentage of resistant strains %R = 33.3 (MIC > 64 ug/mL) at a range of 0.25-32 ug/mL
Candida albicans [16] = assay: In vitro minimal inhibitory concentration against Candida albicans with percentage of resistant strains %R = 33.3 (MIC > 64 ug/mL) at a range of 0.25-32 ug/mL
Candida albicans [17] = assay: In vitro minimal inhibitory concentration against Candida albicans with percentage of resistant strains %R = 0 (MIC > 64 ug/mL) at a range of 0.016-0.5 ug/mL; format: functional
Candida albicans [18] = assay: In vitro concentration causing 50% inhibition of Candida albicans with percentage of resistant strains %R = 0 (MIC > 64 ug/mL) at a range of 0.016-0.5 ug/mL; format: functional
Candida albicans [19] = assay: In vitro concentration causing 90% inhibition of Candida albicans with percentage of resistant strains %R = 0 (MIC > 64 ug/mL) at a range of 0.016-0.5 ug/mL; format: functional
Candida albicans [20] = assay: In vitro minimal inhibitory concentration against Candida albicans with percentage of resistant strains %R = 33.3 (MIC > 64 ug/mL) at a range of 0.065-4 ug/mL; format: functional
Candida albicans [21] = assay: In vitro concentration causing 50% inhibition of Candida albicans with percentage of resistant strains %R = 33.3 (MIC > 64 ug/mL) at a range of 0.065-4 ug/mL; format: functional
Candida albicans [22] = assay: In vitro concentration causing 90% inhibition of Candida albicans with percentage of resistant strains %R = 33.3 (MIC > 64 ug/mL) at a range of 0.065-4 ug/mL; format: functional

| Compound | Ratio (Candida albicans [1]) | other results |
| --- | --- | --- |
| Fc1ccc(-n2ccc(C(c3ccccc3)n3ccnc3)c2)cc1 (stereo unspecified) | 4.1 | – |
| c1ccc(-c2c[nH]cc2C(c2ccc3ccccc3c2)n2ccnc2)cc1 (stereo unspecified) | 3.8 | – |
| Clc1ccc(-n2ccc(C(c3ccccc3)n3ccnc3)c2)cc1 (stereo unspecified) | 0.7 | – |
| Cc1ccc(C(c2ccn(-c3ccc(Cl)cc3)c2)n2ccnc2)cc1 (stereo unspecified) | 1.1 | – |
| c1ccc(C(c2ccc(-n3cccc3)cc2)n2ccnc2)cc1 (stereo unspecified) | 6.8 | – |
| Fc1ccc(C(c2ccn(-c3ccc(Cl)cc3)c2)n2ccnc2)cc1 (stereo unspecified) | 2.8 | – |
| Clc1ccc(-c2c[nH]cc2C(c2ccc(Cl)cc2Cl)n2ccnc2)cc1 (stereo unspecified) | 0.92 | MIC (Candida albicans [2]): 4.2 µg/mL (≈ 10.4 µM); MIC50 (Candida albicans [3]): 0.25 µg/mL (≈ 0.621 µM); MIC90 (Candida albicans [4]): 0.5 µg/mL (≈ 1.24 µM) |
| Nc1ccc(-c2c[nH]cc2C(c2ccc(Cl)cc2Cl)n2ccnc2)cc1 (stereo unspecified) | 28 | – |
| Oc1ccc(-c2c[nH]cc2C(c2ccc(Cl)cc2Cl)n2ccnc2)cc1 (stereo unspecified) | 26 | – |
| CC(Cc1ccc(Cl)cc1Cl)n1ccnc1.COc1ccccc1 (stereo unspecified) | 1 | – |
| CC(C)=CCn1cc(-c2ccc(Cl)cc2)c(C(c2ccccc2)n2ccnc2)c1 (stereo unspecified) | 0.043 | MIC (Candida albicans [5]): 0.194 µg/mL (≈ 0.483 µM); MIC50 (Candida albicans [6]): 0.065 µg/mL (≈ 0.162 µM); MIC90 (Candida albicans [7]): 0.5 µg/mL (≈ 1.24 µM) |
| C=CCn1cc(-c2ccc(Cl)cc2)c(C(c2ccc(Cl)cc2Cl)n2ccnc2)c1 (stereo unspecified) | 0.15 | MIC (Candida albicans [8]): 0.73 µg/mL (≈ 1.65 µM); MIC50 (Candida albicans [9]): 0.5 µg/mL (≈ 1.13 µM); MIC90 (Candida albicans [10]): 2 µg/mL (≈ 4.52 µM) |
| CCn1cc(-c2ccc(Cl)cc2Cl)c(C(c2ccccc2)n2ccnc2)c1 (stereo unspecified) | 0.33 | MIC (Candida albicans [11]): 1.46 µg/mL (≈ 3.68 µM); MIC50 (Candida albicans [12]): 1 µg/mL (≈ 2.52 µM); MIC90 (Candida albicans [13]): 2 µg/mL (≈ 5.05 µM) |
| CCn1cc(-c2ccc(Cl)cc2)c(C(c2ccccc2)n2ccnc2)c1 (stereo unspecified) | 0.11 | MIC50 (Candida albicans [14]): 1 µg/mL (≈ 2.76 µM); MIC90 (Candida albicans [15]): 8 µg/mL (≈ 22.1 µM); MIC (Candida albicans [16]): 5.59 µg/mL (≈ 15.4 µM) |
| CCCn1cc(-c2ccc(Cl)cc2)c(C(c2ccccc2)n2ccnc2)c1 (stereo unspecified) | 0.023 | MIC (Candida albicans [17]): 0.096 µg/mL (≈ 0.255 µM); MIC50 (Candida albicans [18]): 0.016 µg/mL (≈ 0.0426 µM); MIC90 (Candida albicans [19]): 0.032 µg/mL (≈ 0.0851 µM) |
| Fc1ccc(C(c2ccn(-c3ccccc3)c2)n2ccnc2)cc1 (stereo unspecified) | 1.8 | – |
| CSc1ccc(-c2c[nH]cc2C(c2ccc(Cl)cc2Cl)n2ccnc2)cc1 (stereo unspecified) | 2.8 | – |
| FC(F)(F)c1ccc(-c2c[nH]cc2C(c2ccc(Cl)cc2Cl)n2ccnc2)cc1 (stereo unspecified) | 2.2 | – |
| CC(Cc1ccc(N)cc1)n1ccnc1.COc1ccccc1 (stereo unspecified) | 1.4 | – |
| Clc1ccc(C(c2ccn(-c3ccc(Cl)cc3)c2)n2ccnc2)cc1 (stereo unspecified) | 7.3 | – |
| Clc1ccc(-c2c[nH]cc2C(c2ccccc2)n2ccnc2)cc1 (stereo unspecified) | 0.66 | MIC (Candida albicans [20]): 2.5 µg/mL (≈ 7.49 µM); MIC50 (Candida albicans [21]): 0.125 µg/mL (≈ 0.374 µM); MIC90 (Candida albicans [22]): 4 µg/mL (≈ 12 µM) |
| N#Cc1ccc(-c2c[nH]cc2C(c2ccc(Cl)cc2Cl)n2ccnc2)cc1 (stereo unspecified) | 4.3 | – |
| O=[N+]([O-])c1ccc(-c2c[nH]cc2C(c2ccc(Cl)cc2Cl)n2ccnc2)cc1 (stereo unspecified) | 4.5 | – |
| Clc1ccc(C(c2c[nH]cc2-c2ccc(-c3ccccc3)cc2)n2ccnc2)c(Cl)c1 (stereo unspecified) | 4.3 | – |
| Clc1ccc(C(c2c[nH]cc2-c2ccc(-n3cccc3)cc2)n2ccnc2)c(Cl)c1 (stereo unspecified) | 1.3 | – |

Source: ChEMBL document CHEMBL1141140, “Antifungal agents. 11. N-substituted derivatives of 1-[(aryl)(4-aryl-1H-pyrrol-3-yl)methyl]-1H-imidazole: synthesis, anti-Candida activity, and QSAR studies” (2005)
